Data reported in ChEMBL document CHEMBL1140697, “Synthesis and evaluation in monkey of two sensitive 11C-labeled aryloxyanilide ligands for imaging brain peripheral benzodiazepine receptors in vivo” (J Med Chem, 2008).

Tests used:
[1] = Biodistribution in rhesus monkey plasma free fraction of blood; assay type: ADME, organism-based, Macaca mulatta
Plasma [2] = assay: Drug level in rhesus monkey plasma; assay type: ADME, cell-free, Macaca mulatta
Translocator protein [3] = biological target: Translocator protein (Rattus norvegicus, UniProt P16257); assay: Binding affinity to PBR in Sprague-Dawley rat mitochondrial tissue
[4] = Binding affinity to PBR in rhesus monkey mitochondrial tissue; set-up: species or system Macaca mulatta
How it was run: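 Mitochondrial fractions (rat, rhesus monkey or human) were incubated with [³H]PK 11195 (0.38 nM final) and eight test-ligand concentrations for 2 h at 4 °C. Samples were filtered on PEI-presoaked GF/B filters, washed with ice-cold buffer and counted. Nonspecific binding was taken at the top inhibitor level (0.1–0.3 µM). Triplicate curves were run in two independent experiments. IC₅₀ was converted to K_i by Cheng–Prusoff, using K_D from homologous PK 11195 displacement.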

[5] = biological target: Kappa-type opioid receptor (Homo sapiens, UniProt P41145); assay: Binding affinity to kappa opioid receptor
Translocator protein [6] = biological target: Translocator protein (Homo sapiens, UniProt P30536); assay: Binding affinity to PBR in human mitochondrial tissue
[7] = biological target: GABA A receptor alpha-2/beta-2/gamma-2 (Homo sapiens, UniProt P18507+P47869+P47870); assay: Binding affinity to GABA alpha-2-beta-2-gamma-2 receptor; assay type: protein-complex assay
How it was run: (§1)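 K_i values at central benzodiazepine (GABA_A) receptor subtypes were determined in radioligand binding assays within the NIMH PDSP screen.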

[8] = biological target: GABA A receptor alpha-1/beta-1/gamma-2 (Homo sapiens, UniProt P14867+P18505+P18507); assay: Binding affinity to GABA alpha-1-beta-1-gamma-2 receptor; assay type: protein-complex assay; how it was run: as §1
[9] = biological target: GABA A receptor alpha-5/beta-3/gamma-2 (Rattus norvegicus, UniProt P18508+P19969+P63079); assay: Binding affinity to GABA alpha-5-beta-2-gamma-2 receptor; assay type: protein-complex assay, Homo sapiens; how it was run: as §1
[10] = biological target: GABA A receptor alpha-6/beta-2/gamma-2 (Homo sapiens, UniProt P18507+P47870+Q16445); assay: Binding affinity to GABA alpha-6-beta-2-gamma-2 receptor; assay type: protein-complex assay; how it was run: as §1
[11] = Stability in monkey whole blood >30 mins; assay type: ADME, tissue-based, Macaca mulatta; details: rhesus monkey, read-out: Stability
How it was run: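 The radioligand was incubated with monkey blood for >30 min. Radioactivity extracted from the plasma was analysed by radio-HPLC to give the percentage of unchanged radioligand, reported as mean ± SD.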

[12] = Stability in Sprague-Dawley rat brain after 2 hrs; assay type: ADME, tissue-based; details: read-out: Stability
How it was run: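 The radioligand was incubated with rat brain homogenate in saline for 2 h at 37 °C. The percentage of unchanged radioligand was then determined by radio-HPLC.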

[13] = Stability in sodium phosphate buffer at pH 7.4 after 2.5 hrs; assay type: physicochemical; details: read-out: Stability
How it was run: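 Radioligand stored in 0.15 M sodium phosphate buffer, pH 7.4, for 2.5 h; radiochemical stability measured by radio-HPLC as percent of radioactivity remaining as unchanged radioligand; n = 4.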

Plasma [14] = assay: Drug level in rhesus monkey plasma assessed as cell distribution; assay type: ADME, cell-free, Macaca mulatta
Plasma [15] = assay: Biodistribution in rat plasma at 0.472 mCi, iv after 30 mins; assay type: ADME, organism-based; details: in vivo, 0.5 h
How it was run: (§2)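 Rats received the ¹¹C-radioligand iv with varying carrier mass (µg/kg) and were sampled 30 min later. Plasma and brain homogenate were extracted into acetonitrile and analysed by reverse-phase radio-HPLC (C18; MeOH/H₂O/Et₃N, 1.5 mL/min), reporting % radioactivity as unchanged radioligand. Extraction recovery was recorded. Replicate HPLC analyses were run on one sample per rat.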

Plasma [16] = assay: Biodistribution in rat plasma at 2.34 mCi, iv after 30 mins; assay type: ADME, organism-based; details: in vivo, 0.5 h; how it was run: as §2
Rattus norvegicus = assay: Biodistribution in rat urine at 2.34 mCi, iv after 30 mins; assay type: ADME, organism-based; details: in vivo, 0.5 h
Brain = assay: Biodistribution in rat brain at 0.472 mCi, iv after 30 mins; assay type: ADME, organism-based; details: in vivo, 0.5 h
[17] = Lipophilicity, log D of the compound; assay type: physicochemical; details: octanol/water
How it was run: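 The ¹¹C-ligand (~300 µCi) in saline with 5% ethanol was mixed with sodium phosphate buffer (0.15 M, pH 7.4). Six 1 mL aliquots were each vortexed 1 min with buffer-pre-equilibrated n-octanol, centrifuged 1 min, and 200 µL of each phase was γ-counted. Aqueous counts were corrected by radio-HPLC for the unchanged fraction. LogD = log(cpm octanol/corrected cpm aqueous); mean ± SD of six determinations.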

GABA A receptor alpha-2/beta-2/gamma-2, sequence (P47870 whole entry): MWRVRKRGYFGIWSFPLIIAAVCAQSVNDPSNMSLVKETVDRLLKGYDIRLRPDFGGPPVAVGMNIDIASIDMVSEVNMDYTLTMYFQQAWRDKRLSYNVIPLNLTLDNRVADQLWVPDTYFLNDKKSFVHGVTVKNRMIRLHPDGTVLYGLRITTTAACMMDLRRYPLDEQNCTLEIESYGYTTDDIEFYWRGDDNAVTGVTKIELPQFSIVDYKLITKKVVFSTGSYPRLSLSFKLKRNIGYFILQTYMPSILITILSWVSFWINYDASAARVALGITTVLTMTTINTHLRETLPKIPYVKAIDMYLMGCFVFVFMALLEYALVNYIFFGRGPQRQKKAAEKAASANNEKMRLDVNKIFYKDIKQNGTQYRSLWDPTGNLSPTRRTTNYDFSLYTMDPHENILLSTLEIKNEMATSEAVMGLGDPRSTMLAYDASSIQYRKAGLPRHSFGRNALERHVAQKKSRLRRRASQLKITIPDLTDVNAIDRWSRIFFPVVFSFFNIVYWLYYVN
GABA A receptor alpha-2/beta-2/gamma-2, sequence (P18507 whole entry): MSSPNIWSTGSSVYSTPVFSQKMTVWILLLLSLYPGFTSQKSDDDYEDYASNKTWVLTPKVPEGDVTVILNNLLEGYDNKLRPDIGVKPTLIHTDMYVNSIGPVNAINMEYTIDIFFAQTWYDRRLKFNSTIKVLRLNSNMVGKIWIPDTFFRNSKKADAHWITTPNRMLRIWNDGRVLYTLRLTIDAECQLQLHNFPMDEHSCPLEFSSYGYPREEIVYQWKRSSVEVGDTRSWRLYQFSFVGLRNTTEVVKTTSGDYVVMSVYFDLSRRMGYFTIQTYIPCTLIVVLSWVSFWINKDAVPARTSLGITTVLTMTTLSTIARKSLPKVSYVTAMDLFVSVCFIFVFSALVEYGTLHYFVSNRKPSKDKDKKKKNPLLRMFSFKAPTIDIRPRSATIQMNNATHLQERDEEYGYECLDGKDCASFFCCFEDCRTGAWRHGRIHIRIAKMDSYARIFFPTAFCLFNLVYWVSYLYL
GABA A receptor alpha-2/beta-2/gamma-2, sequence (P47869 whole entry): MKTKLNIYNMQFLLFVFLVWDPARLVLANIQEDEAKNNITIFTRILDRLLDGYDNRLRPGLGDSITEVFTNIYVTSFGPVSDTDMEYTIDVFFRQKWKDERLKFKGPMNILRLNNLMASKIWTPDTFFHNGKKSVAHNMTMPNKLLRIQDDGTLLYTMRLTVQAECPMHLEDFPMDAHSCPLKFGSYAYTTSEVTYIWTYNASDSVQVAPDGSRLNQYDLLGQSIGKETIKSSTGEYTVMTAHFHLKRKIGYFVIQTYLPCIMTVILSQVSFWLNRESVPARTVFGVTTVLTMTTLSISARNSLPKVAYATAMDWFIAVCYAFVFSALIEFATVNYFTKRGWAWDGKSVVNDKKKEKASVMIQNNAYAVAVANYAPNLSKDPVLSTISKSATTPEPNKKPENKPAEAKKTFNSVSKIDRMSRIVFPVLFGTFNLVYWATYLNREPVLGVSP
GABA A receptor alpha-6/beta-2/gamma-2, sequence (P47870 whole entry): as the sequence (P47870 whole entry) above
GABA A receptor alpha-6/beta-2/gamma-2, sequence (P18507 whole entry): as the sequence (P18507 whole entry) above
GABA A receptor alpha-6/beta-2/gamma-2, sequence (Q16445 whole entry): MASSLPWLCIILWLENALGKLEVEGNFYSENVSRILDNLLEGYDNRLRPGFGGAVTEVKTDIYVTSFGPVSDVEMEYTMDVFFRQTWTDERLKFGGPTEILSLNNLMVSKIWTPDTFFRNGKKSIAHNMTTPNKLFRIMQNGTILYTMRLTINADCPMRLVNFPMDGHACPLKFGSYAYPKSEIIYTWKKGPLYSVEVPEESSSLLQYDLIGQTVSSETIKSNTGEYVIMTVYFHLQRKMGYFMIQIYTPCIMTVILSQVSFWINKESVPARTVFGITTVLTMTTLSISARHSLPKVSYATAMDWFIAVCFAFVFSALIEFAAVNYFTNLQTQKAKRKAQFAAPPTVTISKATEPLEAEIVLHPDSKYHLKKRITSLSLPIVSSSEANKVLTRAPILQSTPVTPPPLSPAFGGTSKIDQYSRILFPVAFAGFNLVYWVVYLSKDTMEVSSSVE
Translocator protein (Homo sapiens, UniProt P30536), sequence (P30536 whole entry): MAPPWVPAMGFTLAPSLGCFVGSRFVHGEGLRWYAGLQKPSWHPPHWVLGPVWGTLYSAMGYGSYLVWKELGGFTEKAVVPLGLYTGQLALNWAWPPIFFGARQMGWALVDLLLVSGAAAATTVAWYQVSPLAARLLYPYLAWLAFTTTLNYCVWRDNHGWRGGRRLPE
Translocator protein (Rattus norvegicus, UniProt P16257), sequence (P16257 whole entry, looked up): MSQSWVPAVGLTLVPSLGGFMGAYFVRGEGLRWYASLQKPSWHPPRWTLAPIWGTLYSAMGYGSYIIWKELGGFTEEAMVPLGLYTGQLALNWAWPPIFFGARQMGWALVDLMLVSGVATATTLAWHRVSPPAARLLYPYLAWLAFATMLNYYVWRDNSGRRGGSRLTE
Kappa-type opioid receptor, sequence (P41145 whole entry): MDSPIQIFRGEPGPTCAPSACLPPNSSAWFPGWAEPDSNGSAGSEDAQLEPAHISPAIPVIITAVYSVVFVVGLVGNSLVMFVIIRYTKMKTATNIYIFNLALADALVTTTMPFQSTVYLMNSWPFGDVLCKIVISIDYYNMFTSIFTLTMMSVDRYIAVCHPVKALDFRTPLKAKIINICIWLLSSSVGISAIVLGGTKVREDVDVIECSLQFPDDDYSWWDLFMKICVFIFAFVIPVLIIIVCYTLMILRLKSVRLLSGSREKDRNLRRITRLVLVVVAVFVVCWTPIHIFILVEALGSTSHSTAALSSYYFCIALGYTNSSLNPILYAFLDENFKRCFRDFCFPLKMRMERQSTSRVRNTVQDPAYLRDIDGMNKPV
GABA A receptor alpha-1/beta-1/gamma-2, sequence (P14867 whole entry): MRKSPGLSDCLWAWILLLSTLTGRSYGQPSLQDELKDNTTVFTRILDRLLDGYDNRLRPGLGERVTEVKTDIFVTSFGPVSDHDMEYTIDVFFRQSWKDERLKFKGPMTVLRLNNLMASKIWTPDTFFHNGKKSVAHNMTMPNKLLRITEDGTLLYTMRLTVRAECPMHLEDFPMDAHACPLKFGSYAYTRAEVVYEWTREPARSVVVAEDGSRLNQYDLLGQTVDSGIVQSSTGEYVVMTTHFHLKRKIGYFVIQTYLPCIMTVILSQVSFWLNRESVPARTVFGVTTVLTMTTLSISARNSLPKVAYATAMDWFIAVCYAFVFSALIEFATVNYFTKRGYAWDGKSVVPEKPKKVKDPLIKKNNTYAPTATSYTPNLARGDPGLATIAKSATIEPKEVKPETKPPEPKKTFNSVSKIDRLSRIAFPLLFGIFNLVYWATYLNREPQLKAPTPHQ
GABA A receptor alpha-1/beta-1/gamma-2, sequence (P18507 whole entry): as the sequence (P18507 whole entry) above
GABA A receptor alpha-1/beta-1/gamma-2, sequence (P18505 whole entry): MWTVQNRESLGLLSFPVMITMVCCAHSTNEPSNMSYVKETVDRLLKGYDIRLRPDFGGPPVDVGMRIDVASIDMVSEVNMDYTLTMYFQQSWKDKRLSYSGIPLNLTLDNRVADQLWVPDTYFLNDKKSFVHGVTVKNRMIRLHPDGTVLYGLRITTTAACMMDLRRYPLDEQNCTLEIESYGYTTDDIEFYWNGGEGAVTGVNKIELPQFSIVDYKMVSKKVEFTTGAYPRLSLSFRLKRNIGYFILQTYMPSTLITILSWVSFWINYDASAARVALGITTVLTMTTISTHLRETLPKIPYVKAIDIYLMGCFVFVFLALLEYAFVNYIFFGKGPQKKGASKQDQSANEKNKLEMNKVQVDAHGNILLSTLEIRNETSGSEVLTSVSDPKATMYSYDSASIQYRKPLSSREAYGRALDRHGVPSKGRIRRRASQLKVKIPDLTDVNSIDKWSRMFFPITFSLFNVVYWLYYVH

fraction unbound [1] | Drug uptake (Plasma [2]) | Ki (Translocator protein [3]) | Ki [4] | Ki [5] | Ki (Translocator protein [6]) | Ki [7] | Ki [8] | Ki [9] | Ki [10] | remaining at 0.5 h [11] | remaining at 2 h [12] | remaining at 2.5 h [13] | Drug uptake (Plasma [14]) | Drug uptake (Plasma [15]) | Drug uptake (Plasma [16]) | Drug uptake (Rattus norvegicus) | Drug uptake (Brain) | logD [17] | SMILES
0.056 | 33.2% | 0.68 nM | 0.944 nM | 2200 nM | 2.47 nM | > 10000 nM | > 10000 nM | > 10000 nM | > 10000 nM | 95.8% | 99.8% | 99% | 66.8% | 4.2% | 2.4% | 0.39% | 97.6% | 3.01 | CC(=O)N(Cc1ccccc1O[11CH3])c1cnccc1Oc1ccccc1
 |  |  | 4.35 nM |  |  |  |  |  |  |  |  |  |  |  |  |  |  | 3.97 | CC[C@H](C)N([11CH3])C(=O)c1cc2ccccc2c(-c2ccccc2Cl)n1
